Laboratory results as given in ChEMBL document CHEMBL1121372, “Synthesis and antihypertensive activity of 5-amino-2-pyridinecarboxylic acid derivatives” (1980).
Activity calls are given as the source filed them. The calls are words filed in the database; no cut-off is given here.

Columns and labels:
[1] = system: Rattus norvegicus; assay: The compound was tested for antihypertensive effect in spontaneously hypertensive rat (SHR), expressed as fall in blood pressure (BP) at 100 mg/kg dose given orally; Inactive; type: functional, organism-based; set-up: dose 100 mg/kg
Method in brief: (§1)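 Male SHR, about 16 weeks old, with systolic pressure above 150 mmHg, held in restraint cages. Tail-cuff occlusion was raised to 250 mmHg and then lowered, after 1 h acclimation and at least 3 baseline readings. Dosing was by daily gavage in 3% cornstarch/5% PEG-400/Tween 80 for 2 or 4 days, with 4–6 rats per drug. Readings at 1, 2, 3 and 24 h; peak fall reported.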

[2] = system: Rattus norvegicus; assay: The compound was tested for antihypertensive effect in spontaneously hypertensive rat (SHR), expressed as fall in blood pressure (BP) at 100 mg/kg dose given orally; type: functional; conditions: route oral; method in brief: as §1
[3] = system: Rattus norvegicus; assay: Antihypertensive effect in spontaneously hypertensive rat (SHR), expressed as fall in blood pressure (BP) at 50 mg/kg dose given orally; type: functional; conditions: route oral; method in brief: as §1
[4] = system: Rattus norvegicus; assay: The compound was tested for antihypertensive effect in spontaneously hypertensive rat (SHR), expressed as fall in blood pressure (BP) at 50 mg/kg dose given orally; Inactive; type: functional, organism-based; set-up: dose 50 mg/kg; method in brief: as §1
[5] = system: Canis familiaris; assay: Antihypertensive activity in unanesthetized renal hypertensive dogs measured as Heart Rate (HR) (beats/min) at 100 mg per kg dose after peroral administration on day1; type: functional, Canis lupus familiaris; conditions: route oral
Method in brief: (§2)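 Renal hypertensive dogs, unanesthetized. Test compound given orally once daily as a solid in a gelatin capsule. Blood pressure was taken at 1.5, 3, 6 and 24 h after each daily dose. Activity is the maximum change in mean blood pressure or heart rate over each daily session. Values are mean ± SE, with significance marked at p < 0.05.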

[6] = system: Canis familiaris; assay: Antihypertensive activity in unanesthetized renal hypertensive dogs measured as Heart Rate (HR) (beats/min) at 100 mg per kg dose after peroral administration on day 2 (p<0.05); type: functional, Canis lupus familiaris; conditions: route oral; method in brief: as §2
[7] = system: Canis familiaris; assay: Antihypertensive activity in unanesthetized renal hypertensive dogs measured as Heart Rate (HR) (beats/min) at 100 mg per kg dose after peroral administration on day 3; type: functional, Canis lupus familiaris; conditions: route oral; method in brief: as §2
[8] = system: Canis familiaris; assay: Antihypertensive activity in unanesthetized renal hypertensive dogs measured as Heart Rate (HR) (beats/min) at 100 mg per kg dose after peroral administration on day 4; type: functional, Canis lupus familiaris; conditions: route oral; method in brief: as §2
[9] = system: Canis familiaris; assay: Antihypertensive activity in unanesthetized renal hypertensive dogs measured as mean Blood Pressure at 100 mg per kg dose after peroral administration on day1; type: functional, Canis lupus familiaris; set-up: unit not given beside the values; conditions: route oral; method in brief: as §2
[10] = system: Canis familiaris; assay: Antihypertensive activity in unanesthetized renal hypertensive dogs measured as mean Blood Pressure at 100 mg per kg dose after peroral administration on day 2 (p<0.05); type: functional, Canis lupus familiaris; conditions: route oral; method in brief: as §2
[11] = system: Canis familiaris; assay: Antihypertensive activity in unanesthetized renal hypertensive dogs measured as mean Blood Pressure at 100 mg per kg dose after peroral administration on day 3 (p<0.05); type: functional, Canis lupus familiaris; conditions: route oral; method in brief: as §2
[12] = system: Canis familiaris; assay: Antihypertensive activity in unanesthetized renal hypertensive dogs measured as mean Blood Pressure at 100 mg per kg dose after peroral administration on day 4 ((p<0.05); type: functional, Canis lupus familiaris; conditions: route oral; method in brief: as §2
[13] = system: Rattus norvegicus; assay: The compound was tested for antihypertensive effect in spontaneously hypertensive rat (SHR), expressed as fall in blood pressure (BP) at 25 mg/kg dose given orally; type: functional; conditions: route oral; method in brief: as §1

SMILES | BP [3] [mmHg] | other results
CCC(=O)Nc1ccc(C(=O)O)nc1 | – | BP [1]: inactive
CCC(=O)N(Cc1cccc(Cl)c1)c1ccc(C(=O)O)nc1 | – | BP [2]: <20 mmHg
O=C(O)c1ccc(NCc2ccccc2Cl)cn1 | – | BP [2]: >60 mmHg
COC(=O)c1ccc(NCc2ccc(F)cc2)cn1 | >60 | –
N#Cc1ccc(NCc2ccc(F)cc2)cn1 | – | BP [4]: inactive
O=Cc1ccc(NCc2cccc(Cl)c2)cn1 | >20 | –
CN(Cc1cccc(Oc2ccccc2)c1)c1ccc(C(=O)O)nc1 | >20 | –
O=C(O)c1ccc(NCc2cccnc2)cn1 | – | BP [2]: <20 mmHg
COC(=O)c1ccc(N(C)Cc2cccc(Cl)c2)cn1 | >20 | –
O=C(O)c1ccc(NCc2ccncc2)cn1 | >20 | –
OCc1ccc(NCc2cccc(Cl)c2)cn1 | > 40 | –
O=C(O)c1ccc(NCc2ccc(C(F)(F)F)cc2)cn1 | >40 | –
O=C(O)c1ccc(NS(=O)(=O)c2ccc(Cl)cc2)cn1 | – | BP [1]: inactive
OCc1ccc(NCc2ccc(F)cc2)cn1 | >80 | –
COC(=O)c1ccc(NCc2ccc(Cl)cc2)cn1 | – | BP [2]: >60 mmHg
O=C(O)c1ccc(NCc2ccc(F)cc2)cn1 | > 60 | Maximum change in heart rate [5]: 37; HR [6]: 60; HR [7]: 52; HR [8]: 41; MBP [9]: -69; MBP [10]: -41; MBP [11]: -49; MBP [12]: -48; BP [13]: >60 mmHg

SMILES | BP [3] [mmHg] | other results
O=C(O)c1ccc(NCc2ccccn2)cn1 | >20 | –
O=C(O)c1ccc(NCCc2ccccc2)cn1 | >20 | –
O=C(O)c1ccc(NCc2cccc(C(F)(F)F)c2)cn1 | – | BP [2]: >60 mmHg
Cc1cccc(CNc2ccc(C(=O)O)nc2)c1 | >20 | –
Fc1ccc(CNc2ccc(C3N=NN=N3)nc2)cc1 | >60 | –
COc1ccc(CNc2ccc(C(=O)O)nc2)cc1F | >20 | –
CN(Cc1ccc(Cl)c(Cl)c1)c1ccc(C(=O)O)nc1 | >60 | –
O=C(O)c1ccc(NCc2ccc(F)cc2)c[n+]1[O-] | >20 | –
O=C(O)c1ccc(NCc2ccccc2F)cn1 | >40 | –
CN(Cc1cccc(F)c1)c1ccc(C(=O)O)nc1 | >20 | –
O/N=C/c1ccc(NCc2ccc(F)cc2)cn1 | <20 | –
O=C(O)c1ccc(NCc2ccc(Cl)cc2)cn1 | – | BP [2]: >40 mmHg
Cc1nc(C(=O)O)ccc1N(C)Cc1cccc(Cl)c1 | – | BP [2]: >20 mmHg
O=C(O)c1ccc(NCc2cc(Cl)cc(Cl)c2)cn1 | >60 | –
O=C(O)c1ccc(NCc2cccc(Oc3ccccc3)c2)cn1 | >20 | –
Cc1nc(C(=O)O)ccc1NCc1cccc(Cl)c1 | >20 | –
